Measurements as given in article PMC3481835 (Clinical pharmacology and therapeutics, 2011).
Where two headings read alike, the source gives them in different places.

Columns and labels:
CYP3A4 [1] = details: cited from earlier work; for decrease in urinary 6β-hydroxycortisol to cortisol-ratio: range printed for the three inhibitors
CYP3A4 [2] = details: cited from earlier work; for predicted decrease in CYP3A4 mediated clearance: predicted from I/Ki
[3] = Renal clearance of cortisol; type: in vivo, human
CYP2B6 [4] = target: T1, CYP2B6 (Homo sapiens, UniProt P20813); details: recombinant enzyme
T1 sequence (P20813 1-491): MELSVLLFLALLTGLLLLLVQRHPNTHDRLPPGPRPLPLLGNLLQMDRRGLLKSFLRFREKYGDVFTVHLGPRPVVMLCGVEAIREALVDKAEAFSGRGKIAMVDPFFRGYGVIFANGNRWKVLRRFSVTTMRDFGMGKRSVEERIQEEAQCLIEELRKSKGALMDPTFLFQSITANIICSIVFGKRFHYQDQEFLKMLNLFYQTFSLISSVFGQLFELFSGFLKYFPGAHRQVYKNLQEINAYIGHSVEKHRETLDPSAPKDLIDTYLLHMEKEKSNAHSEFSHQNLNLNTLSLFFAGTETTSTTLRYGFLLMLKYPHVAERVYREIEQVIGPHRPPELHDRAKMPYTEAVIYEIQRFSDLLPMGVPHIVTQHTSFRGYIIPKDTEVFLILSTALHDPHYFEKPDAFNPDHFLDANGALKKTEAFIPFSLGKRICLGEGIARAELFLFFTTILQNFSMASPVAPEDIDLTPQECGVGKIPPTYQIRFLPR

CYP3A4 [5] = target: T2, CYP3A4 (Homo sapiens, UniProt P08684); details: recombinant enzyme, pH 7.4
CYP2B6 [6] = target: T1, CYP2B6; assay: 6β-hydroxylation by recombinantly-expressed CYP2B6; details: recombinantly-expressed enzyme
[7] = Plasma concentrations of cortisol and cortisone after itraconazole; type: in vivo, human; details: single doses 50, 200 and 400 mg po
CYP3A4 [8] = target: T2, CYP3A4; assay: in vitro; details: pH 7.4
CYP3A4 [9] = type: in vivo, human
CYP3A4 [10] = target: T2, CYP3A4; assay: Formation clearance; type: in vivo; details: 50 mg itraconazole
CYP3A4 [11] = details: during treatment; cited from earlier work
Fraction unbound = type: in vitro ADME; details: human, pooled human liver microsomes
Method in brief: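 Pooled microsomes from three CYP3A5*3/*3 donors (equal protein each), 0.5 mg/mL, spiked with test compound at 5, 50 or 1000 nM, duplicates. Each sample split: one aliquot ultracentrifuged at 445,760 g, 140 min, 37 °C; the other held at 37 °C for the same time. Upper clear layer and uncentrifuged sample taken into ACN with deuterated internal standard; HPLC (C8, ammonium acetate/ACN gradient) with LC-MS.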

CYP3A4 [12] = target: T2, CYP3A4; assay: in vitro; details: pH 7.4; remark: listed apart in the source

T2 sequence (P08684 whole entry): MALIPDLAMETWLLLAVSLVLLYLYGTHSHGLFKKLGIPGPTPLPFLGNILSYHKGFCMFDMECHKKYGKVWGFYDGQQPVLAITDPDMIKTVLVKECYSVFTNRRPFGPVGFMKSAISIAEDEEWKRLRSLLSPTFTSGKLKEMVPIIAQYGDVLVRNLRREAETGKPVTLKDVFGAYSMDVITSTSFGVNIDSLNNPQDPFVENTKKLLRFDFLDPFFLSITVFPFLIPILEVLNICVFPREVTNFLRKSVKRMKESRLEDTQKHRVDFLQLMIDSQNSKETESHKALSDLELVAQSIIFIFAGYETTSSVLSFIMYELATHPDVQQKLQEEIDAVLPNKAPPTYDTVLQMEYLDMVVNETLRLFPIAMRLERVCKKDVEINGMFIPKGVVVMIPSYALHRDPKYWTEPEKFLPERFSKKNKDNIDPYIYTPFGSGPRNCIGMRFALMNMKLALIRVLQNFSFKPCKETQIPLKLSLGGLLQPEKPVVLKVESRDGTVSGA

CC(C)CN(C[C@@H](O)[C@H](Cc1ccccc1)NC(=O)O[C@H]1CCOC1)S(=O)(=O)c1ccc(N)cc1 [amprenavir]
effect on urinary 6β-hydroxycortisol to cortisol ratio (CYP3A4 [1]): no significant inhibitory effect

Cc1ncc2n1-c1ccc(Cl)cc1C(c1ccccc1F)=NC2 [midazolam]
in vivo fm attributed to CYP3A4, midazolam metabolism (CYP3A4 [2]; ref not given): 84%

C[C@]12CCC(=O)C=C1CC[C@@H]1[C@@H]2[C@@H](O)C[C@@]2(C)[C@H]1CC[C@]2(O)C(=O)CO [cortisol]
CL renal ([3]; both, human, urine and plasma): 0.283 mL/min
v, 6β-hydroxylation by CYP2B6 (CYP2B6 [4]; human, 25 µM, pH 7.4): 0.11 pmol/min/pmol
CYP3A4 mediated CLint relative to CYP2B6 mediated CLint (CYP2B6 [4]; human, pH 7.4): 40 fold
apparent CYP2B6 mediated intrinsic clearance (CYP2B6 [4]; human, pH 7.4): 0.0045 mL/min/nmol P450
6β-hydroxylation detected with CYP2B6 (CYP2B6 [4]): observed
intrinsic clearance (CLint), 6β-hydroxylation by CYP3A4 (CYP3A4 [5]): 0.18 mL/min/nmol CYP3A4

C#C[C@]1(O)CC[C@H]2[C@@H]3CCC4=Cc5oncc5C[C@]4(C)[C@H]3CC[C@@]21C [danazol]
decrease in urinary 6β-hydroxycortisol to cortisol-ratio (CYP3A4 [1]): 15-65%

C[C@]12CCC(=O)C=C1CC[C@@H]1[C@@H]2C(=O)C[C@@]2(C)[C@H]1CC[C@]2(O)C(=O)CO [cortisone]
6β-hydroxylation detected with CYP2B6 (CYP2B6 [6]): not

CC[C@H]1OC(=O)[C@H](C)[C@@H](O[C@H]2C[C@@](C)(OC)[C@@H](O)[C@H](C)O2)[C@H](C)[C@@H](O[C@@H]2O[C@H](C)C[C@H](N(C)C)[C@H]2O)[C@](C)(OC)C[C@@H](C)C(=O)[C@H](C)[C@@H](O)[C@]1(C)O [clarithromycin]
decrease in urinary 6β-hydroxycortisol to cortisol-ratio (CYP3A4 [1]): 15-65%

CCC(C)n1ncn(-c2ccc(N3CCN(c4ccc(OCC5COC(Cn6cncn6)(c6ccc(Cl)cc6Cl)O5)cc4)CC3)cc2)c1=O (stereo not shown) [itraconazole]
effect on the plasma concentrations of cortisol or cortisone [7]: no effect
Emax at 15 min (CYP3A4 [8]): 78 to 85%
effect on renal clearance of cortisol ([3]; escalating itraconazole doses): unchanged
decrease in MDZ CL/F (CYP3A4 [2]; 50 mg itraconazole): 50%
predicted decrease in CYP3A4 mediated clearance (CYP3A4 [2]; 24-48 hours after 400 mg): 50-70%
decrease in MDZ CL/F (CYP3A4 [2]; 200 and 400 mg itraconazole): 80%
expected persistence of CYP3A4 inhibition (CYP3A4 [2]; after 400 mg, return to baseline at 72 hours): 48 h
RKi (IC50,in vitro/IC50,in vivo), itraconazole-oral MDZ interaction (CYP3A4 [2]): 14.5
predicted decrease in CYP3A4 mediated clearance (CYP3A4 [2]; first 24 hours after 400 mg): 70-90%
predicted decrease in oral midazolam clearance (CYP3A4 [9]; 50 mg ITZ): 30%
predicted decrease in hepatic midazolam clearance (CYP3A4 [9]; 50 mg ITZ, from circulating ITZ and metabolites and in vitro IC50): 21%
predicted decrease in oral midazolam clearance (CYP3A4 [9]; 200 mg ITZ): 77%
decrease in the CLf processes (CYP3A4 [10]): No significant decrease
decrease in 4β-hydroxycholesterol concentrations (CYP3A4 [11]): 21-29%
decrease in total cholesterol (CYP3A4 [11]): 10%
fraction unbound at 140 min (Fraction unbound): 0.046 ± 0.01
Emax at 15 min (CYP3A4 [12]): 78 to 85%
